Assay results published in ChEMBL document CHEMBL2029291, “Synthesis and structure-activity relationships of new quinolone-type molecules against Trypanosoma brucei” (J Med Chem, 2012).
Where a name gives a salt, the structure may show the parent alone. Active and inactive are the calls of the source. No cut-off for these calls is given here.

Assays:
[1] = test system: Trypanosoma brucei brucei; assay: Cell cycle arrest in GFP-labeled Trypanosoma brucei brucei assessed as increase in segregated 1K1N cell population at IC50 concentration after 42 hrs by DAPI staining-based fluorescence microscopic analysis
[2] = Selectivity index, ratio of IC50 for mouse J774.1 cells to IC50 for Trypanosoma brucei brucei TC221; format: toxicity; conditions: read-out: Ratio IC50
[3] = test system: Trypanosoma brucei brucei; assay: Antitrypanosomal activity against Trypanosoma brucei brucei TC221 […] after 72 hrs by alamar blue assay; format: functional, organism-based; conditions: for IC50: TC221, 72 h
Summary of the method: (§1)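 Trypomastigote T. b. brucei TC 221 grown in Baltz medium, seeded at 10⁴ per mL and exposed to graded compound concentrations (dissolved in DMSO or 0.1 M NaOH). Incubated at 37 °C, 5% CO₂ for 72 h, with a reading also taken at 48 h. AlamarBlue absorbance read at 550/630 nm. IC50 by linear interpolation; duplicate tests, mean and SD.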

[4] = Lipophilicity, log P of the compound by RP-HPLC analysis; format: physicochemical
Summary of the method: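 LogP by RP-HPLC on a C18 Inertsil ODS-2 column. Mobile phase was methanol/10 mM phosphate buffer pH 7.4 (70:30) at 1.5 mL/min. Samples were at 4 μg/mL, detected at 254.4 nm, and run in duplicate. Capacity ratio was calculated as k′ = (tr − to)/to.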

[5] = test system: Trypanosoma brucei brucei; assay: Antitrypanosomal activity against Trypanosoma brucei brucei TC221 […] after 48 hrs by alamar blue assay; format: functional, organism-based; conditions: for IC50: TC221, 48 h
Summary of the method: as §1

[6] = Cytotoxicity against mouse J774.1 cells after 48 hrs by alamar blue assay; format: cell-based; conditions: J774.1, 48 h
Summary of the method: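 J774.1 macrophages kept in complete Click RPMI, detached by scraping, PBS-washed, suspended at 2 × 10⁶ cells/mL and plated in phenol-red-free RPMI with or without compound. AlamarBlue added and absorbance read 24 and 48 h later. Compound-free wells taken as 100% growth. Effects of cell density, incubation time and DMSO level were controlled. Tested in duplicate.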

Trypanosoma brucei [7] = assay: Antitrypanosomal activity in topoisomerase 2-knockout BSF Trypanosoma brucei assessed as assessed as shrinkage of kinetoplast over time at IC50 concentration after 48 hrs by […]; format: functional, organism-based
Summary of the method: (§2)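 RNAi against mitochondrial topoisomerase II in the BSF mitochondrion marker line. A 500 bp topoII fragment in p2T7-177 was transfected by nucleofection, with puromycin selection at 0.3 μg/mL. RNAi was induced with 1 μg/mL tetracycline. Knockdown was confirmed by Northern blot at 24 h, with tubulin as reference. Growth and DAPI-stained kinetoplast loss were followed over time.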

Trypanosoma brucei [8] = assay: Antitrypanosomal activity in topoisomerase 2-knockout BSF Trypanosoma brucei assessed as assessed as shrinkage of kinetoplast over time at IC50 concentration after 72 hrs by […]; format: functional, organism-based
Summary of the method: as §2

[9] = Chemical stability of the compound in 35% cremophore RH40, 45% capmul MCM C8, 10% triethylcitrate and 10% ethanol after 24 hrs; format: physicochemical
Summary of the method: (§3)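 Oral preconcentrate of Cremophor RH40 (35%), Capmul MCM C8 (45%), triethylcitrate (10%) and ethanol (10%) was tested for dissolving compound at 10 mg/mL. Stability of the emulsion formed in aqueous solution was observed over time.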

[10] = test system: Trypanosoma brucei rhodesiense; assay: Antitrypanosomal activity against Trypanosoma brucei rhodesiense STIB900 […] after 48 hrs by alamar blue assay; format: functional, organism-based
[11] = Aqueous solubility of the compound in 10% Cremophore RH40; format: physicochemical; conditions: buffer
Summary of the method: (§4)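 Water solubility was assessed after adding 10% Tween 80 or 10% Cremophor RH40 to the compound.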

[12] = test system: Trypanosoma brucei rhodesiense; assay: Antitrypanosomal activity against Trypanosoma brucei rhodesiense STIB900 infected in NMRI mouse at 50 mg/kg, po administered on day 3 to 6 post infection measured every second day up to 6 days post infection; format: functional, organism-based; parameters: dose 50 mg/kg
Summary of the method: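 Acute mouse model with T. b. rhodesiense STIB900-infected NMRI mice. Compound was given orally as a 1:1 aqueous dilution of a 10 mg/mL preconcentrate (Cremophor RH40 35%, Capmul MCM C8 45%, triethylcitrate 10%, ethanol 10%). An untreated control group was included. Parasitemia was checked every second day to day 6, and survival was recorded. Aparasitemic survivors at 60 days were counted as cured.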

[13] = Selectivity index, ratio of IC50 for mouse J774.1 cells to IC50 for Trypanosoma brucei rhodesiense STIB900; format: toxicity; conditions: read-out: Ratio IC50
Summary of the method: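 Selectivity index is the J774.1 IC50 divided by the trypanosome IC50. J774.1 macrophages were kept in complete Click RPMI, washed, and plated in phenol red-free RPMI with compound. AlamarBlue was added and plates were read 24 and 48 h later. Absorbance without compound was set as 100% growth.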

[14] = Aqueous solubility of the compound in 10% Tween 80; format: physicochemical; conditions: buffer
Summary of the method: as §4

[15] = Aqueous solubility of the compound in 35% cremophore RH40, 45% capmul MCM C8, 10% triethylcitrate and 10% ethanol; format: physicochemical; conditions: buffer
Summary of the method: as §3

Row | IC50 [3] [µM] | IC50 [5] [µM] | SMILES | selectivity ratio [2] | IC50 [6] [µM] | also measured
1 | – | – | O=C(O)c1cn(C2CC2)c2cc(N3CCNCC3)c(F)cc2c1=O | – | – | Activity [1]: Active
2 | 1.25 | 0.75 | CCCn1cc(C(=O)NCc2ccccc2)c(=O)c2cc(F)c(N3CCC(C(N)=O)CC3)cc21 | 58.3 | 43.7 | logP ([4]; read-out: logP): 2.4
3 | – | 0.31 | Cc1ccc(C(=O)Nc2ccc(S(=O)(=O)O)c3cc(S(=O)(=O)O)cc(S(=O)(=O)O)c23)cc1NC(=O)c1cccc(NC(=O)Nc2cccc(C(=O)Nc3cc(C(=O)Nc4ccc(S(=O)(=O)O)c5cc(S(=O)(=O)O)cc(S(=O)(=O)O)c45)ccc3C)c2)c1 [SURAMIN HEXASODIUM] | – | – | –
4 | > 40 | > 40 | CCn1cc(C(=O)O)c(=O)c2ccc(C(F)(F)F)cc21 | > 2.5 | > 100 | –
5 | > 40 | > 40 | CCn1cc(C(=O)Nc2ccc(Cl)c(F)c2)c(=O)c2ccc(C(F)(F)F)cc21 | > 2.5 | > 100 | –
6 | 22.2 | 19.2 | CCCCn1cc(C(=O)O)c(=O)c2cc(F)c(N3CCOCC3)cc21 | > 5.21 | > 100 | –
7 | 1.91 | 1.07 | NC(=O)C1CCN(c2cc3c(cc2F)c(=O)c(C(=O)NCc2ccccc2)cn3C2CC2)CC1 | 47.9 | 51.2 | logP ([4]; read-out: logP): 2.4
8 | – | – | CCOC(=O)c1c[nH]c2cc(Cl)c(F)cc2c1=O | – | – | Activity [3]: inactive; Activity [5]: inactive
9 | > 40 | > 40 | CCCn1cc(C(=O)O)c(=O)c2cc(F)c(N3CCC(C(N)=O)CC3)cc21 | > 2.5 | > 100 | –
10 | > 40 | > 40 | NC(=O)C1CCN(c2cc3c(cc2F)c(=O)c(C(=O)O)cn3C2CC2)CC1 | > 2.5 | > 100 | –
11 | > 40 | > 40 | CCCn1cc(C(=O)O)c(=O)c2cc(F)c(Cl)cc21 | > 2.5 | > 100 | –
12 | 23 | 17.2 | CCCCn1cc(C(=O)O)c(=O)c2cc(F)c(N(C)Cc3ccccc3)cc21 | 2.51 | 43.2 | –
13 | 2.56 | 2.75 | COc1ccc(CNC(=O)c2cn(C3CC3)c3cc(N4CCC(C(N)=O)CC4)c(F)cc3c2=O)cc1 | > 36.4 | > 100 | –
14 | > 40 | > 40 | CCCCn1cc(C(=O)O)c(=O)c2cc(F)c(N3CCC(C(N)=O)CC3)cc21 | > 2.5 | > 100 | –
15 | – | 22.9 | NCCCC(N)(C(=O)O)C(F)F (configuration not stated) [EFLORNITHINE HYDROCHLORIDE] | – | – | –
16 | 18.1 | 14.6 | CCCCn1cc(C(=O)O)c(=O)c2cc(F)c(N3CCCCC3)cc21 | 6.39 | 93 | –
17 | 6.37 | 7.31 | CCn1cc(C(=O)NCc2ccc(OC)cc2)c(=O)c2ccc(C(F)(F)F)cc21 | > 13.7 | > 100 | –
18 | 4.84 | 4.6 | CCCn1cc(C(=O)NCc2ccco2)c(=O)c2cc(F)c(N3CCC(C(N)=O)CC3)cc21 | 12.4 | 56.9 | –
19 | 12.1 | 8.89 | NC(=O)C1CCN(c2cc3c(cc2F)c(=O)c(C(=O)NCc2ccco2)cn3C2CC2)CC1 | > 11.2 | > 100 | –
20 | > 40 | > 40 | CCCCn1cc(C(=O)O)c(=O)c2cc(F)c(Cl)cc21 | > 2.5 | > 100 | –
21 | – | – | CCOC(=O)c1cnc2cc(C(F)(F)F)ccc2c1O | – | – | Activity [3]: inactive; Activity [5]: inactive
22 | 3.12 | 2.28 | CCCn1cc(C(=O)NCc2ccc(OC)cc2)c(=O)c2cc(F)c(N3CCC(C(N)=O)CC3)cc21 | 18.2 | 41.4 | –
23 | – | 0.0029 | N=C(N)c1ccc(OCCCCCOc2ccc(C(=N)N)cc2)cc1 [PENTAMIDINE ISETHIONATE] | – | – | –
24 | > 40 | > 40 | CCCCn1cc(C(=O)O)c(=O)c2cc(F)c(N(C)C)cc21 | > 2.5 | > 100 | –

Row | SMILES | IC50 [3] [µM] | IC50 [5] [µM] | selectivity ratio [2] | IC50 [6] [µM] | also measured
25 | CCCCn1cc(C(=O)NCc2ccccc2)c(=O)c2cc(F)c(-c3ccccc3)cc21 | > 40 | > 40 | > 2.5 | > 100 | –
26 | Nc1nc(N)nc(Nc2ccc([As]3SCC(CO)S3)cc2)n1 (configuration not stated) [MELARSOPROL] | – | 0.0026 | – | – | –
27 | CCCCn1cc(C(=O)NCc2ccc(OC)cc2)c(=O)c2cc(F)c(N3CCC(C(N)=O)CC3)cc21 | 1.45 | 0.78 | 52.3 | 40.8 | Activity (Trypanosoma brucei [7]): Active; Activity [1]: Active; Activity (Trypanosoma brucei [8]): Active; logP ([4]; read-out: logP): 2.4
28 | CCCCn1cc(C(=O)NCc2ccc(OC)c([N+](=O)[O-])c2)c(=O)c2cc(F)c(N3CCC(C(N)=O)CC3)cc21 | 4.14 | 3.07 | > 32.6 | > 100 | –
29 | CCCCn1cc(C(=O)NCc2ccccc2)c(=O)c2cc(F)c(N(C)Cc3ccccc3)cc21 | 10.8 | 5.4 | 15.9 | 86 | –
30 | CCCCn1cc(C(=O)NCc2ccc(O)cc2)c(=O)c2cc(F)c(N3CCC(C(N)=O)CC3)cc21 | 5.12 | 3.09 | 13.5 | 41.6 | –
31 | CCCCn1cc(C(=O)NCc2ccccc2)c(=O)c2cc(F)c(N3CCOCC3)cc21 | 0.05 | 0.047 | 1140 | 57 | Activity (Trypanosoma brucei [7]): Active; Stability [9]: Stable; Activity [1]: Active; Activity (Trypanosoma brucei [8]): Active; IC50 [10]: 0.009 µM; solubility [11]: Insoluble; logP [4]: 2.4; Activity [12]: inactive; selectivity ratio [13]: 6330; solubility [14]: Insoluble; solubility [15]: soluble
32 | CCCCn1cc(C(=O)NCc2ccco2)c(=O)c2cc(F)c(N3CCC(C(N)=O)CC3)cc21 | 1.84 | 1.03 | 40.2 | 41.4 | logP ([4]; read-out: logP): 2.4
33 | CCCCn1cc(C(=O)NCc2ccccc2)c(=O)c2cc(F)c(N(C)C)cc21 | 0.92 | 0.68 | > 147 | > 100 | logP ([4]; read-out: logP): 2.4
34 | CCCCn1cc(C(=O)NCc2ccccc2)c(=O)c2cc(F)c(N3CCC(C(N)=O)CC3)cc21 | 1.98 | 1.09 | 43.1 | 47 | logP ([4]; read-out: logP): 2.4
35 | CCCCn1cc(C(=O)NCc2ccccc2)c(=O)c2cc(F)c(N3CCCCC3)cc21 | 1.04 | 0.67 | 71.3 | 47.8 | logP ([4]; read-out: logP): 2.4
36 | CCCCn1cc(C(=O)NCc2ccc([N+](=O)[O-])cc2)c(=O)c2cc(F)c(N3CCC(C(N)=O)CC3)cc21 | 0.58 | 0.54 | > 185 | > 100 | logP ([4]; read-out: logP): 2.4
